Source: ChEMBL document CHEMBL1681713, “Lead detoxification activities and ADMET hepatotoxicities of a class of novel 5-(1-carbonyl-L-amino-acid)-2,2-dimethyl-[1,3]dithiolane-4-carboxylic acids” (Bioorg Med Chem Lett, 2011)

Columns and labels:
[1] = test system: Brain; assay: Toxicity in mouse assessed as effect on iron level in brain per gram of organ at 0.4 mmol/kg, ip qd for 5 days; assay type: organism-based; conditions: in vivo, 120 h
[2] = test system: Femur; assay: Detoxification activity against lead-induced toxicity in mouse assessed as reduction lead level in femurs per gram of organ at 0.4 mmol/kg, ip qd for 5 days measured 24 hrs last post dose by synchrotron X-ray fluorescence analysis; assay type: functional
Outline: (§1)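 Lead-loaded mice were given normal saline vehicle (negative control) or test agent at 0.2, 0.4 or 0.6 mmol/kg. Lead was measured in liver, kidney, left femur and brain and reported as mean ± SD µg Pb/g organ against the NS group.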

[3] = test system: Kidney; assay: Detoxification activity against lead-induced toxicity in mouse assessed as reduction lead level in kidney per gram of organ at 0.4 mmol/kg, ip qd for 5 days measured 24 hrs last post dose by synchrotron X-ray fluorescence analysis; assay type: functional; outline: as §1
[4] = Apparent permeability from basolateral to apical side of human Caco2 cells at 4 mM up to 120 mins by HPLC analysis; assay type: ADME, cell-based; conditions: Caco-2
Outline: (§2)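 Permeability measured across Caco-2 cell monolayers.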

[5] = test system: Brain; assay: Toxicity in mouse assessed as effect on zinc level in brain per gram of organ at 0.4 mmol/kg, ip qd for 5 days; assay type: organism-based; conditions: in vivo, 120 h
[6] = test system: Brain; assay: Toxicity in mouse assessed as effect on manganese level in brain per gram of organ at 0.4 mmol/kg, ip qd for 5 days; assay type: organism-based; conditions: in vivo, 120 h
[7] = test system: Mus musculus; assay: Toxicity in mouse assessed as change in bodyweight at 0.4 mmol/kg, ip qd for 5 days; assay type: organism-based; conditions: in vivo, 120 h
Outline: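 Lead-loaded mice were given normal saline vehicle or test agent at 0.4 mmol/kg. Body weights were recorded and compared with the NS group to assess growth.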

[8] = test system: Kidney; assay: Toxicity in mouse assessed as effect on manganese level in kidney per gram of organ at 0.4 mmol/kg, ip qd for 5 days; assay type: organism-based; conditions: in vivo, 120 h
[9] = test system: Liver; assay: Toxicity in mouse assessed as effect on manganese level in liver per gram of organ at 0.4 mmol/kg, ip qd for 5 days; assay type: organism-based; conditions: in vivo, 120 h
[10] = test system: Liver; assay: Toxicity in mouse assessed as effect on zinc level in liver per gram of organ at 0.4 mmol/kg, ip qd for 5 days; assay type: organism-based; conditions: in vivo, 120 h
[11] = Apparent permeability from apical to basolateral side of human Caco2 cells at 4 mM up to 120 mins by HPLC analysis; assay type: ADME, cell-based; conditions: Caco-2; outline: as §2
[12] = Detoxification activity against lead-induced toxicity in mouse assessed as reduction lead level in urine at 0.4 mmol/kg, ip qd for 5 days measured 24 hrs last post dose by synchrotron X-ray fluorescence analysis; assay type: functional
Outline: (§3)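 Lead-loaded mice were given normal saline vehicle, DL-penicillamine or NaDMS (positive controls), or test agent, each at 0.4 mmol/kg; n = 12 per group. Lead was measured in feces and urine and reported as mean ± SD µg Pb/g excrement against the NS group.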

[13] = test system: Caco-2; assay: Efflux ratio of permeability […] in human Caco2 cells at 4 mM up to 120 mins by HPLC analysis; assay type: ADME, cell-based; conditions: caco-2, 2 h, 4000 µM; outline: as §2
[14] = test system: Brain; assay: Detoxification activity against lead-induced toxicity in mouse assessed as reduction lead level in brain per gram of organ at 0.4 mmol/kg, ip qd for 5 days measured 24 hrs last post dose by synchrotron X-ray fluorescence analysis; assay type: functional; outline: as §1
[15] = test system: Kidney; assay: Toxicity in mouse assessed as effect on copper level in kidney per gram of organ at 0.4 mmol/kg, ip qd for 5 days; assay type: organism-based; conditions: in vivo, 120 h
[16] = test system: Liver; assay: Toxicity in mouse assessed as effect on calcium level in liver per gram of organ at 0.4 mmol/kg, ip qd for 5 days; assay type: organism-based; conditions: in vivo, 120 h
[17] = test system: Kidney; assay: Toxicity in mouse assessed as effect on calcium level in kidney per gram of organ at 0.4 mmol/kg, ip qd for 5 days; assay type: organism-based; conditions: in vivo, 120 h
[18] = test system: Brain; assay: Toxicity in mouse assessed as effect on calcium level in brain per gram of organ at 0.4 mmol/kg, ip qd for 5 days; assay type: organism-based; conditions: in vivo, 120 h
[19] = test system: Liver; assay: Toxicity in mouse assessed as effect on iron level in liver per gram of organ at 0.4 mmol/kg, ip qd for 5 days; assay type: organism-based; conditions: in vivo, 120 h
[20] = test system: Kidney; assay: Toxicity in mouse assessed as effect on zinc level in kidney per gram of organ at 0.4 mmol/kg, ip qd for 5 days; assay type: organism-based; conditions: in vivo, 120 h
[21] = Detoxification activity against lead-induced toxicity in mouse assessed as reduction lead level in feces at 0.4 mmol/kg, ip qd for 5 days measured 24 hrs last post dose by synchrotron X-ray fluorescence analysis; assay type: functional; outline: as §3
[22] = test system: Liver; assay: Detoxification activity against lead-induced toxicity in mouse assessed as reduction lead level in liver per gram of organ at 0.4 mmol/kg, ip qd for 5 days measured 24 hrs last post dose by synchrotron X-ray fluorescence analysis; assay type: functional; outline: as §1
[23] = test system: Brain; assay: Toxicity in mouse assessed as effect on copper level in brain per gram of organ at 0.4 mmol/kg, ip qd for 5 days; assay type: organism-based; conditions: in vivo, 120 h
[24] = test system: Kidney; assay: Toxicity in mouse assessed as effect on iron level in kidney per gram of organ at 0.4 mmol/kg, ip qd for 5 days; assay type: organism-based; conditions: in vivo, 120 h
[25] = test system: Liver; assay: Toxicity in mouse assessed as effect on copper level in liver per gram of organ at 0.4 mmol/kg, ip qd for 5 days; assay type: organism-based; conditions: in vivo, 120 h

Row | Papp B→A at 2 h, 4000 µM [4] [×10⁻⁶ cm/s] | Papp A→B at 2 h, 4000 µM [11] [×10⁻⁶ cm/s] | Ratio [13] | SMILES | Activity [1] [µg/g] | Activity [2] [µg/g] | Activity [3] [µg/g] | Activity [5] [µg/g] | Activity [6] [µg/g] | Activity [7] [g] | Activity [8] [µg/g] | Activity [9] [µg/g] | Activity [10] [µg/g] | Activity [12] [µg/g] | Activity [14] [µg/g] | Activity [15] [µg/g] | Activity [16] [µg/g] | Activity [17] [µg/g] | Activity [18] [µg/g] | Activity [19] [µg/g] | Activity [20] [µg/g] | further results
1 | 4.68 | 13.7 | 2.91 | CC1(C)SC(C(=O)O)C(C(=O)O)S1 (stereo not given) | 56.6 | 15.47 | 7.12 | 34.54 | 0.7 | 29 | 1.3 | 1.36 | 36.66 | 1.93 | 1.42 | 3.4 | 58.87 | 75.94 | 71.33 | 152.9 | 28 | Activity [21]: 4.57 µg/g; Activity [22]: 4.02 µg/g; Activity [23]: 2.42 µg/g; Activity [24]: 95.1 µg/g; Activity [25]: 3.61 µg/g
2 | 5.05 | 15.7 | 3.11 | CSCC[C@H](NC(=O)C1SC(C)(C)SC1C(=O)O)C(=O)O (stereo not given in full) | 56.6 | 13.71 | 6.36 | 33.66 | 0.73 | 30 | 1.37 | 1.39 | 36.78 | 2.26 | 0.91 | 3.65 | 59.64 | 77.39 | 70.51 | 153.33 | 27.79 | Activity [21]: 4.35 µg/g; Activity [22]: 3.51 µg/g; Activity [23]: 2.41 µg/g; Activity [24]: 93.88 µg/g; Activity [25]: 3.59 µg/g
3 | 4.91 | 14.2 | 2.9 | CC[C@H](C)[C@H](NC(=O)C1SC(C)(C)SC1C(=O)O)C(=O)O (stereo not given in full) | 56.49 | 14.32 | 6.49 | 33 | 0.75 | 30.6 | 1.44 | 1.34 | 36.79 | 2.42 | 1.42 | 3.54 | 59.96 | 75.99 | 69 | 152.94 | 27.41 | Activity [21]: 4.1 µg/g; Activity [22]: 5 µg/g; Activity [23]: 2.48 µg/g; Activity [24]: 92.98 µg/g; Activity [25]: 3.73 µg/g
